The values below come from ChEMBL document CHEMBL1146916, “Studies towards the conception of new selective PPARbeta/delta ligands” (Bioorg Med Chem Lett, 2006).

Activity calls are given as the source filed them. The calls are words filed in the database; no cut-off is given here.

For the first assay, the target named is PPAR delta/gamma (Homo sapiens) (UniProt P37231+Q03181). Description: Selectivity for human PPARdelta over human PPARgamma. It is filed as protein assay.
Settings: not given
Summed up:
(§1)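 The selectivity ratio is taken from EC50 values measured in Cos-7 cells transiently transfected with the pG5-TK-pGL3 luciferase reporter plus Gal4 DBD–human PPARβ/δ, PPARα or PPARγ LBD chimeras and β-galactosidase control. Cells were treated for 16 h in 0.2% FCS DMEM at 10 µM–10 nM. EC50s were fitted from β-gal-normalized luciferase and are means of three experiments.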
With `CCCc1c(OCCCOc2ccc(OCC(=O)O)cc2)ccc(C(C)=O)c1O`, the Selectivity ratio stood at 15.

For the next assay, the target named is T1, Peroxisome proliferator-activated receptor alpha (Homo sapiens) (UniProt Q07869).
T1 sequence (whole entry): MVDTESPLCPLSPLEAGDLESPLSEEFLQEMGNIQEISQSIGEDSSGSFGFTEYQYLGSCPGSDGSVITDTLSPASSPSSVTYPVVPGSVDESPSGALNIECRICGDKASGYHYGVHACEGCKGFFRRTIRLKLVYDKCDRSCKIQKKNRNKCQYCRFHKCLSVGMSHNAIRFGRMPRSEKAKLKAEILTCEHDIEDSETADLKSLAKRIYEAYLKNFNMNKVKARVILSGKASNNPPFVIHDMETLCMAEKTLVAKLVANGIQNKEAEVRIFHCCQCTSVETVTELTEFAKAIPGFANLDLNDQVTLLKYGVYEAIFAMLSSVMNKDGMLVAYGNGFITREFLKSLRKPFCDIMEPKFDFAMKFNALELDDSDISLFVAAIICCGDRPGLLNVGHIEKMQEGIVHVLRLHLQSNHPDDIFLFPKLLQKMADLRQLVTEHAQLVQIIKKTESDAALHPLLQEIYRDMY
As to the kind of experiment: (§2) Activity at PPARalpha by luciferase reporter gene transactivation assay in COS7 cells. It is filed as functional, cell-based. As to conditions: COS-7.
In the case of `CCCc1ccccc1OCCCOc1ccc(OCC(=O)OC)cc1`, the outcome was inactive.

For the compound `COC(=O)COc1ccc(OCCCOc2cccc(O)c2)cc1`, the result was inactive.

For `CC(=O)c1ccc(OCCCOc2ccc(OCC(=O)O)cc2)cc1O`, the outcome was inactive.

As to `CC(=O)c1ccc(OCCCOc2ccc(OCC(=O)O)cc2)cc1`, the result was inactive.

A further assay has as its target T2, Peroxisome proliferator-activated receptor alpha (Homo sapiens, UniProt Q07869).
T2 sequence (Q07869 whole entry): T1 sequence (whole entry)
The assay is described as §2. It is filed as functional, cell-based, COS-7.
Settings: not given
In turn, `CCCc1cc(C(F)(F)F)ccc1OCCCOc1ccc(OCC(=O)OC)c(C)c1` registered an EC50 of 1010 nM. That is a single-digit micromolar value.

`CCCc1c(OCCCOc2ccc(OCC(=O)OC)cc2)cnc(C(C)=O)c1O`: the EC50 came out at 8390 nM.

For `CCCc1cc(C(F)(F)F)ccc1OCCCOc1ccc(OCC(=O)OC)cc1`, the half-maximal effective concentration (EC50) came to 1400 nM.

As for `CCCc1c(OCCCOc2ccc(OCC(=O)OC)cc2)ccc(C(C)=O)c1O`, the EC50 is 1070 nM.

`CCCc1cc(C(F)(F)F)ncc1OCCCOc1ccc(OCC(=O)O)c(C)c1` yielded a concentration for a half-maximal effect (EC50) of 1330 nM.

Regarding `CCCc1cc(C(F)(F)F)ccc1OCCCOc1ccc(OCC(=O)O)c(C)c1`, the EC50 turned out to be 103 nM.

Consider `CCCc1c(OCCCOc2ccc(OCC(=O)O)cc2)ccc(C(C)=O)c1O`, for which a half-maximal effect (EC50) was put at 977 nM.

Another assay concerns the target T3, Peroxisome proliferator-activated receptor delta (Homo sapiens, UniProt Q03181).
T3 sequence (Q03181 whole entry): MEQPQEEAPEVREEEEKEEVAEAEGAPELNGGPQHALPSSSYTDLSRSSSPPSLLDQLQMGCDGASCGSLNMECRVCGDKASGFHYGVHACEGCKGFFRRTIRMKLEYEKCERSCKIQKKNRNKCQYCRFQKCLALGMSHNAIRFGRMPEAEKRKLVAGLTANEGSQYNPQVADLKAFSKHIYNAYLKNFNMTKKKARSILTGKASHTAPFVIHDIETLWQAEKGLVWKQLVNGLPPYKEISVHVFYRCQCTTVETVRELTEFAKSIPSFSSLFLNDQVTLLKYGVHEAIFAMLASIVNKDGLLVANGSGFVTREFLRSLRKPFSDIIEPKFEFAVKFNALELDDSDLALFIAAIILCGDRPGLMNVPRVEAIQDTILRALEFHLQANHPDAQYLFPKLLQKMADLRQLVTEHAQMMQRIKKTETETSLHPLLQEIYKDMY
Description: (§3) Activity at PPARbeta/delta by luciferase reporter gene transactivation assay in COS7 cells. It is filed as functional, cell-based, COS-7.
Settings: not given
As for `CCCc1cc(C(F)(F)F)ccc1OCCCOc1ccc(OCC(=O)OC)c(C)c1`, the 50% effective concentration (EC50) was found to be 16 nM.

For the compound `CCCc1c(OCCCOc2ccc(OCC(=O)OC)cc2)cnc(C(C)=O)c1O`, it took 82 nM to reach a half-maximal effect (EC50). This EC50 lies about 5.1-fold higher than the previous one.

Take `CCCc1ccccc1OCCCOc1ccc(OCC(=O)OC)cc1`: the 50% effective concentration (EC50) came out at 1050 nM.

`CCCc1cc(C(F)(F)F)ccc1OCCCOc1ccc(OCC(=O)OC)cc1`: the EC50 was 98 nM.

For the compound `CCCc1c(OCCCOc2ccc(OCC(=O)OC)cc2)ccc(C(C)=O)c1O`, the EC50 was found to be 457 nM.

Compound `CCCc1cc(C(F)(F)F)ncc1OCCCOc1ccc(OCC(=O)O)c(C)c1` gave an EC50 of 15 nM.

For `CC(=O)c1ccc(OCCCOc2ccc(OCC(=O)O)cc2)cc1O`, the response was half-maximal at 10000 nM (EC50). Compared with the last compound, the EC50 is about 670-fold higher.

`CCCc1cc(C(F)(F)F)ccc1OCCCOc1ccc(OCC(=O)O)c(C)c1` displayed an EC50 of 7 nM.

In turn, `CCCc1c(OCCCOc2ccc(OCC(=O)O)cc2)ccc(C(C)=O)c1O` showed an EC50 of 125 nM.

The next assay addresses T4, Peroxisome proliferator-activated receptor delta (Homo sapiens) (UniProt Q03181).
T4 sequence (whole entry): T3 sequence (Q03181 whole entry)
The assay is described as §3. It is filed as functional, cell-based. As to conditions: COS-7.
For the compound `COC(=O)COc1ccc(OCCCOc2cccc(O)c2)cc1`, the outcome was inactive.

For `CC(=O)c1ccc(OCCCOc2ccc(OCC(=O)O)cc2)cc1`, the outcome was inactive.

The target of another assay is T5, Peroxisome proliferator-activated receptor gamma (Homo sapiens, UniProt P37231).
T5 sequence (P37231 whole entry): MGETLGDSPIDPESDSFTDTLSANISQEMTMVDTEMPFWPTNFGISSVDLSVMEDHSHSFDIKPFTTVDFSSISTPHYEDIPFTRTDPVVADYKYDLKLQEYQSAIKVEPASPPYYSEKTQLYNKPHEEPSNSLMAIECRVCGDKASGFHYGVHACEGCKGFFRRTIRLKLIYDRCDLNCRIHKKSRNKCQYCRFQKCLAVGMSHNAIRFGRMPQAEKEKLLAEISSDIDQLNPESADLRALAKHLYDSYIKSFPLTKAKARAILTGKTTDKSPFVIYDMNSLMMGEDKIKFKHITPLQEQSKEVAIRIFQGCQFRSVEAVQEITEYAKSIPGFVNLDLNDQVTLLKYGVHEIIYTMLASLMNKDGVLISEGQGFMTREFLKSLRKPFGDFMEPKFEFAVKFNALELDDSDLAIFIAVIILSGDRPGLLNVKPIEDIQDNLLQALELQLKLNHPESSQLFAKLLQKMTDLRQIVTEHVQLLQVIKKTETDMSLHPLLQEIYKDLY
Description: Activity at PPARgamma by luciferase reporter gene transactivation assay in COS7 cells. It is filed as functional, cell-based, COS-7.
Settings: not given
In the case of `CCCc1cc(C(F)(F)F)ccc1OCCCOc1ccc(OCC(=O)OC)c(C)c1`, the midpoint of the response, the EC50, lay at 1260 nM. That is a single-digit micromolar value.

Take `CCCc1c(OCCCOc2ccc(OCC(=O)OC)cc2)cnc(C(C)=O)c1O`: the EC50 turned out to be 757 nM.

`CCCc1cc(C(F)(F)F)ccc1OCCCOc1ccc(OCC(=O)OC)cc1` gave an EC50 of 1190 nM. Against the preceding compound, the EC50 is about 1.6-fold higher.

Compound `CCCc1c(OCCCOc2ccc(OCC(=O)OC)cc2)ccc(C(C)=O)c1O` displayed an EC50 of 288 nM.

As to `CCCc1cc(C(F)(F)F)ncc1OCCCOc1ccc(OCC(=O)O)c(C)c1`, the EC50 is 1580 nM.

Turning to `CCCc1cc(C(F)(F)F)ccc1OCCCOc1ccc(OCC(=O)O)c(C)c1`, the midpoint of the response, the EC50, lay at 153 nM.

Take `CCCc1c(OCCCOc2ccc(OCC(=O)O)cc2)ccc(C(C)=O)c1O`: the response was half-maximal at 1820 nM (EC50).

For a further assay, the species on record is Homo sapiens. Description: Selectivity for human PPARdelta over human PPARalpha.
Settings: not given
The procedure, abridged:
as §1
For the compound `CCCc1cc(C(F)(F)F)ncc1OCCCOc1ccc(OCC(=O)O)c(C)c1`, the Selectivity ratio was greater than 100.

As to `CCCc1c(OCCCOc2ccc(OCC(=O)O)cc2)ccc(C(C)=O)c1O`, the Selectivity ratio amounted to 8.

A further assay has as its target T1, Peroxisome proliferator-activated receptor alpha (Homo sapiens). Description: Activity at PPARalpha by luciferase reporter gene transactivation assay in COS7 cells relative to WY-14643 at 10 uM. It is filed as functional, cell-based. As to conditions: COS-7. Summed up:
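Cos-7 cells were transiently transfected, using PEI in OptiMEM for 3 h at 37 °C, with the pG5-TK-pGL3 luciferase reporter, pGAL4hPPARa (Gal4 DBD–human PPARα LBD) and pCMV-β-galactosidase. Cells were reseeded in 96-well plates and treated for 16 h in DMEM with 0.2% FCS at 10 µM–10 nM. Luciferase was normalized to β-galactosidase, and maximal activity was expressed versus the WY14.643 positive control. Experiments were run at least three times.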
`CCCc1cc(C(F)(F)F)ccc1OCCCOc1ccc(OCC(=O)OC)c(C)c1` came in with an Activity of 85%.

The compound `CCCc1c(OCCCOc2ccc(OCC(=O)OC)cc2)cnc(C(C)=O)c1O` came in with an Activity of 64%.

Consider `CCCc1cc(C(F)(F)F)ccc1OCCCOc1ccc(OCC(=O)OC)cc1`, for which the Activity came to 49%.

`CCCc1c(OCCCOc2ccc(OCC(=O)OC)cc2)ccc(C(C)=O)c1O` registered an Activity of 32%.

The compound `CCCc1cc(C(F)(F)F)ncc1OCCCOc1ccc(OCC(=O)O)c(C)c1` returned an Activity of 136%.

In the case of `Cc1cc(SCc2sc(-c3ccc(C(F)(F)F)cc3)nc2C)ccc1OCC(=O)O`, the Activity was 452%.

The compound `CCCc1cc(C(F)(F)F)ccc1OCCCOc1ccc(OCC(=O)O)c(C)c1` came in with an Activity of 40%.
